# OX1R antag-1 = antagonists of human orexin 1 receptor (OX1R); O43613; OX1R-expressing cells, FRET antagonist read-out; inhibition, % at 6.6 µM; 330,000 compounds, 1.8% hits; AID 485270; in the data active = inhibition mostly above about 38%, no sharp cut-off; inactive = mostly below about 40%;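 note: 0% = agonist challenge alone and 100% = reference antagonist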
# OX1R antag-2 = human HCRTR1 antagonism; CHO/OX1R cells, Fluo-8 calcium fluorescence, orexin A; inhibition, % at 5 µM; 330,000 compounds, 0.43% hits; AID 434989;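 active = inhibition above its plate's threshold, mean inhibition of all tested compounds on the plate plus 3 SD, cut at about 37% in these data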;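 note: 0% = orexin A challenge wells and 100% = SB-334867-A antagonist wells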
# CHO parental Ca = counter-screen: ATP calcium response change in parental CHO cells | parental CHO-K1, ATP-induced calcium, Fluo-8 fluorescence | inhibition, % at 5.6 µM | 330,000 compounds, 0.63% hits | AID 463079;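 active = inhibition above that plate's mean sample inhibition plus 3 SD, cut at about 26% in these data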;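 note: 0% = ATP-challenged DMSO wells and 100% = DMSO wells without ATP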
#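 Measured by: calcium-sensitive Fluo-8 fluorescence / Test system: CHO parental line / Controls: ATP-challenged DMSO wells low, unchallenged DMSO wells high / Measure: % inhibition / Compound: single nominal dose of 5.6 µM per compound / Replicates: single well per compound, no replicates / Reagent: ATP as calcium-mobilizing challenge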
# TRPML3 ag = activates the human TRPML3 channel. activation, % at 3 µM. 220,000 compounds, 0.29% hits. Q8TDD5. HEK293 TRPML3-YFP, Fluo-8 calcium fluorescence; 100% = the carbachol control signal. AID 1448;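 active = activation above its plate's cutoff, the mean activation of the plate's test wells plus 3 SD, cut at about 12% in these data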;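 note: 0% = DMSO only wells and 100% = carbachol wells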
#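 system = HEK293 cells stably carrying human TRPML3-YFP | doses = one concentration, 3 µM nominal, 0.3% DMSO | timing = dye loading 1 h 37 °C then 30 min ambient, 125 s read | detection = Fluo-8 calcium dye fluorescence, ex 470-495, em 515-575 nm | benchmarks = high control carbachol 87 µM, low control DMSO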
# zfTRPN1 agonist = zebrafish TRPN1 (NompC) channel agonism; HEK293 zebrafish TRPN1-YFP, Fluo-8 calcium fluorescence; 100% = response to 87 µM carbachol; activation, % at 3 µM; 220,000 compounds, 0.18% hits; AID 1424;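 active = activation above its plate's cutoff, the mean activation of test wells on that plate plus 3 SD, cut at about 19% in these data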;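 note: 0% = DMSO alone and 100% = 87 µM carbachol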
#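 System: zebrafish TRPN1-YFP in HEK293 cells / Dosing: 3 µM single point / Timing: dye loading 1 h at 37 °C, then 30 min room temperature / Signal: Fluo-8 calcium fluorescence, excitation 470-495 nm, emission 515-575 nm / Read-out basis: percent activation from peak over basal fluorescence ratio, control-normalized / Control set: high carbachol 87 µM, low DMSO alone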
# GPR7 antagonist = antagonists of human GPR7 (neuropeptides B/W receptor 1). AID 1861. GPR7-expressing cells, fluorescence antagonist assay. inhibition, % at 4.4 µM. 290,000 compounds, 1.1% hits. P48145; in the data active = inhibition above about 16%, passing the limit was not always enough;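 note: cells stimulated with the agonist NPW; 0% = agonist with vehicle and 100% = vehicle without agonist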
# Target sequence (P48145 whole entry, looked up): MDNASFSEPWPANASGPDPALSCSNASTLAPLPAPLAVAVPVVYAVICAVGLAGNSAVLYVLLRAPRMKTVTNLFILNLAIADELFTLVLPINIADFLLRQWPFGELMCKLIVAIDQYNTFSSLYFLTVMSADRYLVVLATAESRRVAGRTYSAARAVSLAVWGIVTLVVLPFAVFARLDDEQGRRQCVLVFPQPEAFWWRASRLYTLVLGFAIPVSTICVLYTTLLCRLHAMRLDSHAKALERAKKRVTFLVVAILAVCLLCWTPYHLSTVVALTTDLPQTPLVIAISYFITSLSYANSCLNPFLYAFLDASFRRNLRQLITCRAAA
# TRPN1 ag 2 = counter-screen for TRPML3 agonists: agonists of zebrafish TRPN1 channel; shares compounds with TRPML3 ag; activation, % at 3 µM; HEK293 zebrafish TRPN1-YFP, Fluo-8 calcium fluorescence; scaled: carbachol wells 100%, DMSO wells 0%; AID 1525; 310 compounds, 10% hits;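 active = mean activation over replicates above a set limit taken from the earlier TRPN1 channel primary screen, cut at about 19% in these data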;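 note: 100% = carbachol and 0% = 0.3% DMSO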
# TRPML3 confirm = human TRPML3 agonism, confirmation. shares compounds with TRPML3 ag. HEK293 TRPML3-YFP, Fluo-8 calcium fluorescence; 100% set by carbachol, 0% by DMSO. activation, % at 3 µM. 310 compounds, 80% hits;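 active = activation above a set limit derived from the earlier primary screen, cut at about 12% in these data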
# The depositor's hits bear a star; . = not tested or not shown. Most compounds without a hit are left out; they make up all but 3.2% or so of the library.
SMILES,OX1R antag-1,OX1R antag-2,CHO parental Ca,TRPML3 ag,zfTRPN1 agonist,GPR7 antagonist,TRPN1 ag 2,TRPML3 confirm
COc1ccc(C(=O)NC(=S)NNC(=O)c2c(-c3ccccc3)noc2C)cc1OC,6,-23,-5,19*,19,-3,18,24*
COc1ccc(N(CC(=O)N2CCCCC2)S(=O)(=O)c2ccccc2)c(OC)c1,4,-11,-17,71*,1,-2,2,121*
Cc1cccc(-c2noc(CN(C(C)C)S(=O)(=O)c3ccc(F)cc3)n2)c1,48,25,15,75*,2,1,0,56*
Cc1cc(C)nc(SCc2ccc(C(=O)NNC(=O)Nc3cccc(Cl)c3)cc2)n1,16,15,8,0,0,-12,.,.
COc1cc2oc3ccccc3c2cc1N(CC(=O)N1CCCCC1)S(=O)(=O)c1ccc(C)cc1,24,-18,-20,179*,16,1,48*,147*
C[C@H]1CN([C@@H](C)CO)C(=O)c2cccc(NC(=O)Nc3ccc(C(F)(F)F)cc3)c2O[C@@H]1CN(C)C(=O)Nc1ccc(F)cc1,5,27,-5,.,.,.,.,.
O=C(CSc1nc2nn(-c3ccccc3)c(=O)c-2c2n1CCCCC2)NCCCc1ccccc1,10,6,-27,0,-1,-9,.,.
Cc1noc(C)c1C(=O)OCC(=O)Nc1cccc(S(N)(=O)=O)c1,3,11,9,1,0,3,.,.
O=C(Nc1ncc(Cc2ccc(SC(F)F)cc2)s1)c1ccc(OC(F)F)cc1,29,61*,23,0,1,8,.,.
COc1ccc(Cl)cc1C(=O)CSc1nnnn1C1CCCC1,-2,-13,-17,74*,-1,17,-1,51*
CCC1CCCCN1S(=O)(=O)c1ccccc1[N+](=O)[O-] (stereo unspecified),15,-3,-8,22*,-1,4,0,22*
O=S(=O)(NCCNc1ncc(C(F)(F)F)cc1Cl)C(F)(F)F,54,-4,16,14*,15,-7,21*,9
COc1ccc(C(=O)Nc2ccnn2C2CCN(C(=O)c3cccnc3)CC2)cc1,5,-19,1,.,.,-3,.,.
Cc1onc(-c2c(Cl)cccc2Cl)c1C(=O)N1CCc2ccccc21,40*,21,-17,-1,0,9,.,.
COc1cc(C(=O)OCC(=O)c2ccccc2)cc2c1OCCO2,11,-5,6,.,.,.,.,.
COc1cc(C(=O)OCC(=O)NC(N)=O)cc(CN2C(=O)c3ccccc3C2=O)c1OC,-11,-16,-17,.,.,-8,.,.
O=C(Nc1ccc(F)c(Cl)c1)Nc1ccc(Cl)cn1,9,-5,-5,1,0,2,.,.
Cc1cc(C(=O)COc2ccc(Cl)cc2Br)c(C)n1C,4,-7,26*,-2,-1,8,.,.
CCOC(=O)N1CCC(N2C(=O)c3ccccc3C2Nc2ccc(S(=O)(=O)N3CCCCC3)cc2)CC1 (stereo unspecified),5,-26,-13,15*,2,-1,1,10
CC1CN(C(=O)c2ccc(NS(=O)(=O)c3cccc(Cl)c3)cc2)CC(C)O1 (stereo unspecified),.,.,.,.,.,-12,.,.
CCOc1ccc2c(c1)C(C)=CC(C)(C)N2S(=O)(=O)c1ccc(C)cc1,.,.,.,16*,-1,14,-1,33*
CC12CCC(C(=O)N(CSC(=S)N/N=C\c3ccccc3O)C1=O)C2(C)C (stereo unspecified),20,-22,-22,67*,0,-19,2,2
CC/C(=N\NC(=O)c1ccc(CN(C)S(=O)(=O)c2ccc(C)cc2)cc1)c1ccc(OC(F)F)cc1,16,-2,2,1,0,2,.,.
Cc1ccc(S(=O)(=O)Nc2ccccc2-c2ccccc2)cc1,5,-3,-15,91*,-1,7,-1,97*
Cc1cccc(C)c1-n1nnnc1S(=O)(=O)Cc1ccccc1Cl,11,-10,-6,26*,1,10,0,14*
SMILES,OX1R antag-1,OX1R antag-2,CHO parental Ca,TRPML3 ag,zfTRPN1 agonist,GPR7 antagonist,TRPN1 ag 2,TRPML3 confirm
CCOc1ccc(NC(=O)CN(C)C(=O)c2cc([N+](=O)[O-])ccc2N2CCOCC2)cc1OCC,18,-17,-13,.,.,.,.,.
COC(=O)c1ccc(CSc2nnc(N)s2)cc1,26,1,4,0,0,19*,.,.
CN(c1ccc(OCc2nnc(-c3ccccc3)o2)cc1)S(=O)(=O)c1ccccc1,12,-5,-11,40*,1,-7,2,37*
COc1cc(C(=O)NNC(=S)NC(=O)c2ccc(Cl)cc2)cc(OC)c1OC,14,13,-1,13*,6,-2,44*,36*
CN(C)S(=O)(=O)c1ccc(C(=O)OCC(=O)c2ccc(OC(F)F)cc2OC(F)F)cc1,6,-7,-8,2,3,18*,.,.
O=C(CNS(=O)(=O)c1ccc(Br)s1)NCc1ccccc1,-3,-30,-19,.,.,-2,.,.
O=C(CN1CCN(S(=O)(=O)c2ccc(F)cc2)CC1)Nc1ccc(Cl)c(C(F)(F)F)c1,47,37,32,15*,1,3,4,43*
Cc1ccc(S(=O)(=O)c2c(C)nn(C(C)(C)C)c2OC(=O)C(C)(C)C)cc1,10,31,32,46*,4,-3,5,39*
N#Cc1ccccc1OCC(=O)OCC(=O)Nc1ccc2c(c1)OCO2,2,-13,-5,.,.,.,.,.
O=C(O/N=C1\CCCCC1c1ccc([N+](=O)[O-])cc1[N+](=O)[O-])c1c(F)cccc1F (stereo unspecified),18,-32,-15,57*,-2,-19,-2,6
O=c1[nH]c2ccccc2c2cn(-c3ccccc3)nc12,28,-11,-6,.,.,-6,.,.
COc1ccc(S(=O)(=O)N2CCN3CCCC3C2)cc1 (stereo unspecified),21,-18,0,.,.,-13,.,.
Cc1cc(O)c(-c2cc(C(=O)NCCc3ccc(S(N)(=O)=O)cc3)[nH]n2)cc1C,7,-17,-6,1,0,-15,.,.
O=S(=O)(c1ccccc1)C1(S(=O)(=O)c2ccccc2)CCCC1,12,-16,-6,18*,2,-13,1,29*
Cc1ncsc1CCOC(=O)c1cccnc1,9,-2,0,-1,0,-12,.,.
COc1ccccc1CNC(=O)c1cc(C(C)=O)c[nH]1,4,8,0,.,.,-12,.,.
CCOC(=O)C1=CN(Cc2cccc(F)c2)S(=O)(=O)N(C)C1c1ccc2ccccc2c1 (stereo unspecified),14,18,3,.,.,.,.,.
